# Screens: PubChem, The Scripps Research Institute Molecular Screening Center
# NPY2 pot ag: potentiates or activates human NPY-Y2 receptor; actives 0.45% (n = 220,000); cells expressing NPY-Y2, potentiator/agonist read-out; activation, % at 3.6 µM; P49146; in the data active means activation above about 27%;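 further: cells stimulated with NPY near EC25 plus isoproterenol at EC100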
# Target sequence (P49146 whole entry, looked up): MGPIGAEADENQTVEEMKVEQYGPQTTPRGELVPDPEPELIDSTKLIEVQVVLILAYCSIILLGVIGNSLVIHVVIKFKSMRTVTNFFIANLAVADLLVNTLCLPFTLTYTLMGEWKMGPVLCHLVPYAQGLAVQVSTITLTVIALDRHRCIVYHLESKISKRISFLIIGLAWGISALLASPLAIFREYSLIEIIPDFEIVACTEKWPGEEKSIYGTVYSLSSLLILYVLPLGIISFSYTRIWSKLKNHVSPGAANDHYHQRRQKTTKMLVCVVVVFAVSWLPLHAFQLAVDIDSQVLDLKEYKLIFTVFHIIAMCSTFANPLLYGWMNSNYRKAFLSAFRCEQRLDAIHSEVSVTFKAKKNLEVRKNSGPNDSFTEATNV
# NPY Y1 blocker: blocks the human neuropeptide Y Y1 receptor; inhibition, % at 3.6 µM; P25929; actives 1% (n = 200,000); HEK293-CNG Y1 cells, membrane potential fluorescence; NPY at EC95, then isoproterenol;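 active means inhibition above the campaign mean inhibition of all tested compounds plus 3 SD, cut at about 20% in these data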
#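 Material: HEK293 cells co-expressing NPY Y1 receptor and cyclic-nucleotide gated channel. Timing: compound incubation 1 h at room temperature, readout 45 min post-stimulation. Signal: fluorescence, membrane potential probe.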
# NPY-Y2 antag: NPY-Y2 (human) receptor antagonism | NPY-Y2 expressing cells, antagonist mode | inhibition, % at 2.7 µM | actives 0.99% (n = 140,000); in the data active means inhibition above about 17%
# NPY1 pot ag: potentiators or agonists of human neuropeptide Y receptor Y1. P25929. NPY-Y1 expressing cells, potentiator/agonist activation. activation, % at 3.6 µM. actives 0.37% (n = 220,000). AID 1304; in the data active means activation above about 33%, passing the limit was not always enough;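 further: cells stimulated with NPY at EC10 then isoproterenol at EC100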
# NPY-Y2 confirm: human NPY-Y2 potentiation or agonism, confirmation; AID 1539; shares compounds with NPY2 pot ag; activation, % at 3.6 µM; actives 20% (n = 450); cell-based NPY-Y2 potentiator/agonist assay; in the data active means activation above about 33%
# NPY-Y1 potentiator: counter-screen for NPY-Y2 potentiators or agonists: NPY-Y1 potentiators or agonists | activation, % at 3.6 µM | AID 1651 | Y1 HEK293-CNG cells, membrane potential fluorescence | actives 20% (n = 450) | shares compounds with NPY2 pot ag; in the data active means activation above about 45%;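 further: cells stimulated with submaximal NPY then isoproterenol with phosphodiesterase inhibitor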
# NPY-Y1 ag 2: human NPY-Y1 agonism as NPY-Y2 potentiator counter-screen; shares compounds with NPY2 pot ag; activation, % at 3.6 µM; HEK293 Y1-CNGC, membrane potential fluorescence; actives 37% (n = 450);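 active means activation above the mean of DMSO-only control wells plus 3 SD, cut at about 18% in these data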;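 further: cells stimulated with 1 µM isoproterenol plus the PDE inhibitor Ro 20-1724; Y1 agonists lower the membrane potential dye signal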
# CNGC inh: cyclic nucleotide gated channel inhibition as counter-screen; inhibition, % at 3.6 µM; HEK293-CNG parental, isoproterenol cAMP, membrane potential fluorescence; AID 1703; shares compounds with NPY2 pot ag; actives 32% (n = 450);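 active means inhibition above the control-well mean plus 3 SD of those wells, cut at about 22% in these data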
# NPY-Y2 ag 2: activates human NPY-Y2 receptor in potentiator counter-screen. activation, % at 3.6 µM. actives 56% (n = 450). AID 1710. HEK293 Y2/CNGC cells, membrane potential fluorescence, agonist mode. shares compounds with NPY2 pot ag;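 active means activation above the mean of solvent-only control wells plus 3 SD, cut at about 10% in these data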;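 further: cells stimulated by isoproterenol with no NPY added so direct agonism is tested; agonism lowers probe fluorescence through less cAMP and CNG channel opening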
# Hits are given with their value; - = inactive; . = not tested or not shown. Sampled rows, rich in hits. Any-hit rate of the full collection: about 1.8%.
SMILES,NPY2 pot ag,NPY Y1 blocker,NPY-Y2 antag,NPY1 pot ag,NPY-Y2 confirm,NPY-Y1 potentiator,NPY-Y1 ag 2,CNGC inh,NPY-Y2 ag 2
CCOC(=O)C1(Cc2ccccc2C)CCCN(C(=O)CCn2nccc2C)C1 (configuration not stated),-,-,.,-,.,.,.,.,.
O=C(Cc1ccc(Cl)cc1)Nc1cccc(S(=O)(=O)Nc2ccccc2F)c1,38,-,-,-,-,-,-,-,20
COC(=O)c1ccc(NC(=O)CN(c2ccc(C)cc2)S(=O)(=O)c2c(C)nn(C)c2C)cc1,40,-,-,-,-,-,48,35,36
CC1(C)C(=O)OC(/C=C\c2ccccc2)C(C)(C)C1=O (configuration not stated),33,-,.,-,-,-,-,-,-
Cc1nc2c3ccccc3nc(SCC(=O)N3CC(C)CC(C)C3)n2n1 (configuration not stated),-,-,-,-,.,.,.,.,.
COc1ccc(C2Nc3ccccc3C(=O)N2c2ccccc2)cc1CSc1ccccn1 (configuration not stated),-,-,-,-,.,.,.,.,.
CCCn1c(CCC(=O)O)nc2cc(S(N)(=O)=O)ccc21,104,.,.,-,-,-,-,-,-
Oc1ccc(Cl)cc1Cc1cc(Cl)ccc1O,62,-,-,-,39,-,36,28,32
CCC1CCCCN1C(=O)CSc1nnc(-c2c[nH]c3ccccc23)o1 (configuration not stated),-,-,-,-,.,.,.,.,.
COCC(=O)NCCNc1nc2ccc(C)cc2cc1C,-,-,-,-,.,.,.,.,.
COc1ccc(S(=O)(=O)N(CC(=O)N2CCN(C)CC2)c2ccc(C)cc2)cc1OC,-,-,-,-,.,.,.,.,.
COc1ccc(Cl)cc1NS(=O)(=O)c1cc(Cl)ccc1OC,33,-,-,-,-,-,29,26,32
O=C(COC(=O)CCc1nc2ccccc2c(=O)[nH]1)NCc1ccc(F)cc1,102,.,.,-,-,-,-,-,-
CCc1cccc(NC(=O)c2cc(OC)c(OC)c(OC)c2)c1,61,-,.,-,-,-,-,-,-
Cc1ccc(C(=O)Nc2nc3ccccc3n2CCN2CCCC2)cc1,44,-,-,-,50,50,19,39,47
Cc1nc(-c2cn[nH]c2)c2cc(C)oc2n1,107,-,-,-,-,-,-,-,-
Cc1cc(N)n2ncc(-c3ccc(Cl)cc3)c2n1,37,-,-,-,-,52,40,39,44
OCCN(CCO)c1ccc(C(c2ccccc2Cl)c2ccc(N(CCO)CCO)cc2Cl)c(Cl)c1,34,-,-,-,35,47,31,37,39
CCCOC(=O)NC(CC)COC(=O)Nc1cccc(C)c1C (configuration not stated),33,-,-,-,-,-,-,-,-
C=CCn1c(SCc2nc3ccccc3nc2C)nnc1-c1ccoc1C,-,-,-,-,.,.,.,.,.
O=C(O)c1ccc(OCc2cn3ccccc3n2)cc1,101,.,.,-,-,-,-,-,13
Cc1ccc([N+](=O)[O-])cc1N(CC(=O)Nc1ccc(S(=O)(=O)Nc2cccc(C(F)(F)F)c2)cc1)S(C)(=O)=O,45,-,-,-,43,64,58,51,53
CC(C)NC(=S)N=Nc1c(O)[nH]c2ccc([N+](=O)[O-])cc12,35,-,.,-,-,-,19,-,22
COc1ccccc1NS(=O)(=O)c1cccc(NC(=O)Nc2ccc(Cl)cc2)c1,31,-,.,-,-,-,30,32,31
COc1cccc(-n2nc(C(=O)N3CC(C)CC(C)C3)c3ccccc3c2=O)c1 (configuration not stated),-,-,-,-,.,.,.,.,.
SMILES,NPY2 pot ag,NPY Y1 blocker,NPY-Y2 antag,NPY1 pot ag,NPY-Y2 confirm,NPY-Y1 potentiator,NPY-Y1 ag 2,CNGC inh,NPY-Y2 ag 2
O=C1/C(=C\c2ccc(O)c(O)c2)C(c2ccccc2)=NN1c1ccccc1,26,-,.,-,-,-,-,-,-
CCCN(c1ccc(C(=O)OC)cc1)S(=O)(=O)c1ccccc1,-,-,.,-,.,.,.,.,.
Fc1ccc(Nc2nc(-c3cccnc3)cs2)cc1,34,-,.,-,35,58,59,43,43
OC(c1ccccc1)(c1ccc(F)cc1)C(c1ccccc1)N1CCOCC1 (configuration not stated),-,-,-,-,.,.,.,.,.
Cc1cc(C)nc(Oc2ccc(Br)cc2)n1,91,.,.,-,-,-,-,-,-
Cc1cc(C)c2sc(N(CCCN(C)C)C(=O)c3ccc(Br)s3)nc2c1,37,-,.,-,74,88,67,75,81
COc1ccc(/C=C2\C(=O)N(c3c(Cl)cc(Cl)cc3Cl)N=C2NC(=O)c2cccc([N+](=O)[O-])c2)cc1,-,-,-,-,.,.,.,.,.
CCOC(=O)Nc1nnc(-c2ccc(OC)cc2)s1,-,-,-,-,.,.,.,.,.
COC(=O)C1CC(c2ccc(Cl)cc2)=NO1 (configuration not stated),-,-,.,-,.,.,.,.,.
O=C(COC(=O)c1ccc2c(c1)C(=O)N(Cc1ccncc1)C2=O)Nc1ccccc1[N+](=O)[O-],-,-,-,-,.,.,.,.,.
Cc1nn(CC(=O)OCC(=O)NC(C)c2ccccc2)c(C)c1[N+](=O)[O-] (configuration not stated),92,-,.,-,-,-,-,-,-
Cc1ccc(Nc2nc(-c3ccncc3)cs2)cc1,36,-,.,-,35,48,60,49,46
O=C(/C=C/c1cccc([N+](=O)[O-])c1)NCCc1ccc(F)cc1,-,-,-,-,.,.,.,.,.
O=C(Nc1ccccc1N1CCN(C(=O)c2ccccc2)CC1)c1ccc(Cl)cc1,-,-,.,-,.,.,.,.,.
Cc1c(N/N=C(\C#N)C(=O)c2ccc(Cl)cc2)c(=O)n(-c2ccccc2)n1C,-,-,-,-,.,.,.,.,.
Nc1cc(-c2ccc(Br)cc2)nn1Cc1ccccc1,36,-,.,-,-,-,-,-,28
CCN(CC)c1ccc(NC(=O)/C=C\c2ccccc2Cl)cc1,31,-,-,-,-,-,25,27,27
Cc1cccc(NC(=O)c2ccc(NC(C)c3ccccc3)c([N+](=O)[O-])c2)n1 (configuration not stated),-,-,.,-,.,.,.,.,.
CCOC(=O)CNC(=O)c1cccnc1Oc1ccc(Cl)cc1,-,.,.,-,.,.,.,.,.
O=C(Cn1c(-c2cscn2)nc2ccccc21)Nc1ccc2ccccc2c1,29,-,-,-,-,-,27,32,25
